Results on nine molecules are retold here after ChEMBL document CHEMBL1151684, “Synthesis and antitumoral activity of novel 3-(2-substituted-1,3,4-oxadiazol-5-yl) and 3-(5-substituted-1,2,4-triazol-3-yl) beta-carboline derivatives” (2008).

Where only a bound is given, the exact number is not on record here.

Holding throughout (format): functional
For one experiment, the system named is MCF7. The experiment is described as follows: Growth inhibition of human MCF7 cells after 48 hrs by sulforhodamine B assay. The note with it: MCF7, 48 h. In short, it runs like this:
(§1)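 Sulforhodamine B colorimetric assay following the NCI standard protocol, with doxorubicin as positive control. Each compound was tested at four concentrations in 10-fold dilutions (0.25 to 250). GI50, the concentration giving 50% growth reduction versus untreated control cells, was derived from dose–response curves.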
On the technique in general: In SRB staining, fixed cells bind dye roughly in proportion to their protein.

The next experiment has as its system UACC-62. The experiment is described as follows: Growth inhibition of human UACC-62 cells after 48 hrs by sulforhodamine B assay. The settings on record: UACC-62, 48 h. The method in brief:
as §1

A further experiment has as its system OVCAR. Description: Growth inhibition of human OVCAR cells after 48 hrs by sulforhodamine B assay. The method in brief: as §1
In the next experiment the test system is 786-0. Description: Growth inhibition of human 786-0 cells after 48 hrs by sulforhodamine B assay. The settings on record: 786-0, 48 h; for CC50: read-out: LC50 (the source's name). The method in brief: as §1
The subject of the next experiment is HT-29. Description: Growth inhibition of human HT-29 cells after 48 hrs by sulforhodamine B assay. The note with it: HT-29, 48 h. In short, it runs like this: as §1
A short description of experiment [1]: Growth inhibition of human PCO3 cells after 48 hrs by sulforhodamine B assay. The settings on record: PCO3, 48 h. The method in brief:
as §1

A further experiment concerns K562. Description: Growth inhibition of human K-562 cells after 48 hrs by sulforhodamine B assay. The settings on record: K562, 48 h. The method in brief: as §1
Experiment [2] in a line: Growth inhibition of human NCI-460 cells after 48 hrs by sulforhodamine B assay. The note with it: NCI-460, 48 h. The method in brief: as §1

Turning to `COc1cc(-c2nc(-c3n[nH]c(=S)o3)cc3c2[nH]c2ccccc23)ccc1O`, the GI50 in the experiment on MCF7 turned out to be 32.2 µM; in the experiment with UACC-62, 17.3 µM; in the experiment with OVCAR it was 5.87 µM; with 786-0 it was 22.4 µM; with HT-29 it was 17.3 µM; in experiment [1] it was 25.9 µM. Besides, the GI50 in the experiment on K562 came to 31.7 µM; in experiment [2] it was 89.3 µM. Also, the TGI in the experiment on MCF7 is above 100 µM; with UACC-62, 47.9 µM; in the experiment on OVCAR, above 100 µM; in the experiment with 786-0, above 100 µM; in the experiment on HT-29, above 100 µM; in experiment [1], 97.3 µM. The TGI (in the experiment on K562; in experiment [2]) was above 100 µM throughout. Also, in the experiment with UACC-62, the LC50 (concentration killing 50% of cells, NCI protocol) is above 100 µM. Also, in experiment [1], the LC50 (concentration killing 50% of cells) was above 100 µM.
On to `CSc1nnc(-c2cc3c([nH]c4ccccc43)c(-c3ccc(O)cc3)n2)o1`, for which the GI50 with MCF7 was 7.42 µM; in the experiment on UACC-62, 19.1 µM; with OVCAR, 13.5 µM; with 786-0 it was 11.8 µM; in the experiment on HT-29, 12.8 µM; in experiment [1] it was 10.5 µM. For the same molecule, the GI50 with K562 was 10.8 µM; in experiment [2], 17.8 µM. Further, the LC50 (concentration killing 50% of cells) in the experiment with MCF7 amounted to 80.3 µM; in experiment [1], 59.2 µM. In addition, the TGI is 23.4 µM in the experiment with MCF7; above 100 µM in the experiment with UACC-62; 35 µM in the experiment on OVCAR; 24.8 µM with 786-0; 35 µM in the experiment with HT-29; 24.8 µM in experiment [1]. Moreover, the TGI with K562 stood at 28.8 µM; in experiment [2], 73.4 µM. In the experiment on OVCAR, this molecule returned an LC50 (concentration killing 50% of the cells, NCI protocol) of 100 µM. For the same molecule, the CC50 with 786-0 is 51.9 µM. The same molecule yielded an LC50 (concentration killing 50% of the cells present at the start) in the experiment on HT-29 above 100 µM. In experiment [2], this molecule showed an LC50 (concentration for 50% net cell kill) above 100 µM.
Take `S=c1[nH]nc(-c2cc3c([nH]c4ccccc43)c(-c3ccccc3)n2)[nH]1`: the GI50 was above 100 µM in the experiment with MCF7; 6.36 µM in the experiment with UACC-62; 64.9 µM in the experiment on OVCAR; 7.56 µM with 786-0; 35.5 µM in the experiment with HT-29; 4.11 µM in experiment [1]. Also, the GI50 in the experiment on K562 came out at 3.2 µM; in experiment [2], 6.36 µM.
For `Nn1c(-c2cc3c([nH]c4ccccc43)c(-c3ccccc3Cl)n2)n[nH]c1=S`, the GI50 in the experiment with MCF7 was determined as 70.1 µM; in the experiment with UACC-62 it was 20.2 µM; in the experiment on OVCAR, 6.8 µM; with 786-0 it was 39.5 µM; with HT-29, 33 µM; in experiment [1], 24.7 µM. Also, the 50% growth inhibitory concentration (GI50) with K562 was 62.4 µM; in experiment [2], 15.4 µM. Besides, the TGI with MCF7 is above 100 µM; in the experiment on UACC-62, 86.1 µM; in the experiment with OVCAR, 49.9 µM; with HT-29 it was above 100 µM; in experiment [1], above 100 µM; with K562, above 100 µM. Further, in experiment [2], the TGI was 38 µM. In the experiment with UACC-62, this molecule displayed an LC50 (concentration killing 50% of cells, NCI protocol) above 100 µM. In addition, the LC50 (concentration killing 50% of the cells, NCI protocol) with OVCAR is above 100 µM. The CC50 with 786-0 was above 100 µM. The same molecule yielded an LC50 (concentration for 50% net cell kill) in experiment [2] above 100 µM.
On to `CN(C)c1ccc(-c2nc(-c3n[nH]c(=S)[nH]3)cc3c2[nH]c2ccccc23)cc1`, for which the GI50 in the experiment with MCF7 was 8.63 µM; in the experiment with UACC-62, 1.74 µM; in the experiment with OVCAR it was 1.09 µM; with 786-0, 0.04 µM; with HT-29, 8.63 µM; in experiment [1] it was 1.37 µM. For the same molecule, the results for the GI50 (with K562; in experiment [2]) were 11.1 µM and 0.06 µM, respectively. For the same molecule, the LC50 (concentration killing 50% of cells) (with MCF7; in experiment [1]) was above 100 µM each time. Further, the TGI with MCF7 was 37 µM; with UACC-62, above 100 µM; in the experiment with OVCAR, 7.28 µM; with 786-0, 1.24 µM; in the experiment with HT-29 it was 51.5 µM; in experiment [1], 6.68 µM. The TGI in the experiment on K562 was above 100 µM; in experiment [2], 8.96 µM. This molecule displayed an LC50 (concentration killing 50% of the cells, NCI protocol) in the experiment with OVCAR of 47.9 µM. In addition, in the experiment with 786-0, the CC50 was determined as 37.3 µM. This molecule registered an LC50 (concentration for 50% net cell kill) in experiment [2] above 100 µM.
With `CSc1nnc(-c2cc3c([nH]c4ccccc43)c(-c3ccc(N(C)C)cc3)n2)o1`, the GI50 in the experiment with MCF7 was above 100 µM; in the experiment with UACC-62, above 100 µM; in the experiment on OVCAR, above 100 µM; in the experiment with 786-0 it was above 100 µM; in the experiment with HT-29, 87.4 µM; in experiment [1] it was 92.6 µM. Also, the GI50 (in the experiment on K562; in experiment [2]) was above 100 µM in each case.
In the case of `CSc1nnc(-c2cc3c([nH]c4ccccc43)c(-c3cccc([N+](=O)[O-])c3)n2)o1`, the concentration for 50% growth inhibition (GI50) in the experiment on MCF7 was 79.8 µM; with UACC-62 it was 16.4 µM; with OVCAR it was 21.3 µM; in the experiment on 786-0 it was above 100 µM; with HT-29 it was 68.1 µM; in experiment [1], 44.2 µM. Moreover, the GI50 in the experiment with K562 turned out to be 21.3 µM; in experiment [2], 24.5 µM. Further, the TGI with MCF7 was above 100 µM; with UACC-62, 69.4 µM; in the experiment with OVCAR it was above 100 µM; with 786-0, above 100 µM; with HT-29, above 100 µM; in experiment [1], above 100 µM. In addition, the TGI is 81.5 µM in the experiment with K562 and 99.2 µM in experiment [2]. Also, the LC50 (concentration killing 50% of cells, NCI protocol) in the experiment on UACC-62 was above 100 µM. Also, the LC50 (concentration causing 50% net cell kill) in the experiment with K562 was above 100 µM. The molecule also had an LC50 (concentration for 50% net cell kill) in experiment [2] above 100 µM.
Turning to `Nn1c(-c2cc3c([nH]c4ccccc43)c(-c3ccccc3)n2)n[nH]c1=S`, the GI50 in the experiment with MCF7 came to 15 µM; in the experiment on UACC-62, 24.3 µM; in the experiment on OVCAR, 12 µM; in the experiment on 786-0 it was 10.9 µM; with HT-29, 15 µM; in experiment [1], 10.9 µM. The GI50 turned out to be 9.93 µM with K562 and 1.59 µM in experiment [2]. For the same molecule, the LC50 (concentration killing 50% of cells) (in the experiment with MCF7; in experiment [1]) was above 100 µM throughout. Also, the TGI was 32.5 µM in the experiment on MCF7; above 100 µM in the experiment with UACC-62; 25.3 µM in the experiment with OVCAR; 49.4 µM in the experiment with 786-0; 86.9 µM with HT-29; 30.6 µM in experiment [1]. Besides, the TGI with K562 is above 100 µM; in experiment [2], 54.7 µM. The molecule also came in with an LC50 (concentration killing 50% of the cells, NCI protocol) in the experiment on OVCAR of 52.5 µM. Moreover, in the experiment with 786-0, the CC50 is above 100 µM. In addition, the LC50 (concentration for 50% net cell kill) in experiment [2] was above 100 µM.
Turning to `COc1ccc(-c2nc(-c3n[nH]c(=S)o3)cc3c2[nH]c2ccccc23)cc1`, the GI50 with MCF7 is 24.9 µM; in the experiment on UACC-62, 16.8 µM; in the experiment on OVCAR, above 100 µM; with 786-0, 31.6 µM; with HT-29, 20.3 µM; in experiment [1], 17.3 µM. In addition, the GI50 stood at 26.4 µM with K562 and 9.2 µM in experiment [2]. The LC50 (concentration killing 50% of cells) (in the experiment with MCF7; in experiment [1]) was above 100 µM each time. In addition, the TGI in the experiment with MCF7 is 97 µM; in the experiment with UACC-62 it was 47.2 µM; in the experiment on OVCAR, above 100 µM; in the experiment on 786-0, above 100 µM; with HT-29, 55.3 µM; in experiment [1] it was 41.1 µM. Moreover, the TGI (with K562; in experiment [2]) was above 100 µM each time. The molecule further gave an LC50 (concentration killing 50% of cells, NCI protocol) in the experiment with UACC-62 above 100 µM. In addition, in the experiment with HT-29, the LC50 (concentration killing 50% of the cells present at the start) was above 100 µM.

The term GI50 denotes the concentration giving 50% growth inhibition. A lower GI50 goes with greater sensitivity of the cells. One may read the TGI as the concentration giving total growth inhibition. High values mean lower sensitivity of the cells, low ones greater sensitivity of the cells.
